Screening data: PubChem, The Scripps Research Institute Molecular Screening Center
NPY-Y2 PAM-ag: potentiators or agonists of human neuropeptide Y receptor Y2. P49146. cells expressing NPY-Y2, potentiator/agonist read-out. activation, % at 3.6 µM. hit rate 0.45% among 220,000; in the data active means activation above about 27%;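 further: cells stimulated with NPY near EC25 plus isoproterenol at EC100; 0% = vehicle plus submaximal agonist and 100% = vehicle plus saturating agonist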
Target sequence (P49146 whole entry, looked up): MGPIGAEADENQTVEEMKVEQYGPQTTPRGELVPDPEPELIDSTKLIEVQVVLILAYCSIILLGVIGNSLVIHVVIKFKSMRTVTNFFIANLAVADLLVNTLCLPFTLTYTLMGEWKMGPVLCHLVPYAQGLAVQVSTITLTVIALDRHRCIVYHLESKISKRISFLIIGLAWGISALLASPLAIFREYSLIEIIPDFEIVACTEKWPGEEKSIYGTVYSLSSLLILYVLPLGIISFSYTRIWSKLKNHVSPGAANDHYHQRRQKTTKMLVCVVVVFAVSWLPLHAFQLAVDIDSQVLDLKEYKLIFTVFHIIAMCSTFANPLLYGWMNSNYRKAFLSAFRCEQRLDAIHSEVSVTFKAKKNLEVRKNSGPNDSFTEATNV
NPY-Y2 antag: NPY-Y2 (human) receptor antagonism; P49146; NPY-Y2 expressing cells, antagonist mode; inhibition, % at 2.7 µM; hit rate 0.99% among 140,000; in the data active means inhibition above about 17%;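 further: 0% = vehicle with agonist challenge and 100% = reference antagonist with challenge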
NPY-Y1 PAM-ag: human NPY-Y1 potentiation or agonism, primary screen; P25929; NPY-Y1 expressing cells, potentiator/agonist activation; activation, % at 3.6 µM; hit rate 0.37% among 220,000; AID 1304; in the data active means activation above about 33%, passing the limit was not always enough;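 further: cells stimulated with NPY at EC10 then isoproterenol at EC100; 0% = low agonist plus stimulus and 100% = saturating agonist plus stimulus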
NPY Y1 blocker: NPY-Y1 (human) receptor antagonism; hit rate 1% among 200,000; inhibition, % at 3.6 µM; HEK293-CNG Y1 cells, membrane potential fluorescence; NPY at EC95, then isoproterenol; P25929;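 active means inhibition above the campaign mean inhibition of all tested compounds plus 3 SD, cut at about 20% in these data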;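 further: 0% = DMSO wells given NPY plus isoproterenol and 100% = isoproterenol alone without NPY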
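System: HEK293 cells with Y1 receptor plus CNG channel / Probe or stimulus: NPY 25 nM then isoproterenol 1 µM plus Ro 20-1724 25 µM / Compound: one concentration, 3.6 µM, in 0.4% DMSO / Schedule: compound incubation 1 h at room temperature, readout 45 min post-stimulation / Measured by: membrane potential fluorescence / Read-out: % inhibition of NPY effect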
Active calls of the source: *; · = no result shown. The list is not random: actives were taken first. Their share in the collection is about 1.9%.

SMILES	NPY-Y2 PAM-ag	NPY-Y2 antag	NPY-Y1 PAM-ag	NPY Y1 blocker
On1nnc2c3ccccc3c3ccccc3c21	-25	·	-28	8
CCc1ccccc1NC(=O)CN1C(=O)C2CCCN2c2ncc(Cl)cc21 (stereo not given)	-33	23*	-7	33*
CCN(Cc1ccccc1)C(c1ccccn1)c1nnnn1C(C)(C)CC (stereo not given)	-6	26*	-11	23*
O=C(NC(NC(=S)Nc1ccc(Cl)cc1Cl)C(Cl)(Cl)Cl)c1cccc([N+](=O)[O-])c1 (stereo not given)	56*	-1	56*	5
Cc1nc(C)c(C(=O)NNS(=O)(=O)c2ccc3ccccc3c2)s1	-3	3	7	-1
COc1ccc([N+](=O)[O-])cc1NC(=O)CCCOc1ccccc1	12	13	-4	3
Cn1c(=O)c2c(ncn2CC(=O)N/N=C/c2ccc(Br)s2)n(C)c1=O	11	3	3	-1
CN1CCc2c1nc1ccccc1c2N=C1CCCN1Cc1ccccc1	-16	22*	-46	22*
COC(=O)[C@@]1(Cc2ccccc2)[C@H]2c3cc(C(=O)N4CCCC4)n(Cc4ccsc4Br)c3C[C@H]2CN1C(=O)c1ccccc1	1	23*	16	49*
CCNC(=O)CC1C(=O)N(CC)C(=S)N1NC(=O)c1ccccc1 (stereo not given)	3	·	22	·
O=C1COc2ccc(C(=O)COC(=O)c3ccco3)cc2N1	-3	·	8	·
O=C(NC1CCCC1)C(c1ccsc1)N(Cc1ccco1)C(=O)Cc1cccs1 (stereo not given)	-32	38*	-35	62*
COc1ccc(CCNCC(O)COc2cccc(Br)c2)cc1OC (stereo not given)	82*	·	105*	·
Cc1cc(Nc2cccc(F)c2)nc(-c2ccccc2O)n1	42*	-5	40*	-9
O=C(Nc1cc(S(=O)(=O)N2CCOCC2)ccc1N1CCCC1)c1ccc2c(c1)S(=O)(=O)c1ccccc1C2=O	-14	·	-4	0
S=c1[nH]nc(Cn2cnc3ccccc32)n1-c1ccccc1	2	·	2	5
CCOc1ccc(-n2c(SCc3ccc(C#N)cc3)nnc2-c2cccnc2)cc1	-11	26*	-17	45*
COc1ccccc1CNCC(O)(c1ccc(Cl)cc1)c1ccc(Cl)cc1	-5	21*	-37	21*
COc1ccc(-c2cc(C(=O)N3CCCc4ccccc43)no2)cc1	-10	5	-14	6
CCN(CC)S(=O)(=O)c1ccc2[nH]cc(C(=O)NCCN3CCCCC3C)c(=O)c2c1 (stereo not given)	-2	-3	-1	6
Cc1ccnc(N2C(=O)CSC2c2ccc(Cl)cc2)c1 (stereo not given)	18	1	9	9
Cc1ccc(NC(=O)CSc2ccc3nnc(CCNC(=O)c4ccccc4)n3n2)c(C)c1	-22	1	1	-3
O=C(NC1CCCC1)C(c1cccs1)N(Cc1ccco1)C(=O)c1csnn1 (stereo not given)	9	-1	-27	3
Cc1ccc2nc3c(c(C(=O)OCC(=O)NC4CCS(=O)(=O)C4)c2c1)CCCC3 (stereo not given)	2	·	2	2
N#Cc1ccc(COC(=O)c2ccc(N3CCCC3)c([N+](=O)[O-])c2)cc1	-12	3	-58	5
SMILES	NPY-Y2 PAM-ag	NPY-Y2 antag	NPY-Y1 PAM-ag	NPY Y1 blocker
Cc1ccc(C)c(OCC(=O)Nc2nonc2NC(=O)COc2cc(C)ccc2C)c1	-8	21*	-72	24*
O=C(Cc1cccs1)N(Cc1ccco1)C1(C(=O)NC2CCCC2)CCCCC1	-5	26*	-3	61*
CCN(C(=S)Nc1ccc(Oc2ccccc2)cc1)c1ccccc1	6	3	13	1
COc1ccc(N2C(=S)NC3c4cc(Cl)ccc4OC2(C)C3C(=O)N(C)C)cc1 (stereo not given)	19	·	32	-6
CCOc1ccc(S(=O)(=O)N(C)c2ccc(OCC(=O)Nc3nc(-c4cc(OC)ccc4OC)cs3)cc2)cc1	-2	2	-11	2
COc1ccc2c(c1)c(=O)c(Br)c(C)n2Cc1ccccc1	-7	25*	-10	2
CC(NC(=O)CN1C(=O)NC(Cc2ccccc2)(Cc2ccccc2)C1=O)C12CC3CC(CC(C3)C1)C2 (stereo not given)	-90	161*	-127	130*
OC(COCC1COc2ccccc2O1)CN1CCN(c2ccccc2)CC1 (stereo not given)	34*	1	29	0
CC(=O)n1cc(N(C(=O)CCl)c2ccc([N+](=O)[O-])cc2)c2ccccc21	54*	·	69*	·
Cc1ccc(C)c(N(CC(=O)NC2CCCC2)C(=O)c2oc(C(C)(C)C)cc2C)c1	0	20*	-3	27*
CCN(CC)S(=O)(=O)c1ccc2[nH]cc(C(=O)NCCCN3CCCCC3)c(=O)c2c1	-2	2	-7	-4
N#CC(C#N)=c1ccc2c(c1)NC1(CCCCC1)N=2	44*	-10	41*	-13
C=CCn1cc(/C=N/Nc2nc3ccccc3[nH]2)c2ccccc21	47*	-3	48*	-7
CNC(=S)N(CCc1c(C)[nH]c2ccc(Cl)cc12)Cc1cccs1	44*	·	49*	-12
CCCn1c(SCC(=O)N2CCN(c3ccccc3)CC2)nc2ccccc2c1=O	-23	19*	-28	21*
CC(C)N1CCC(N2CCN(CC#Cc3ccccc3)CC2CCO)CC1 (stereo not given)	-17	·	5	9
CC1CCN(c2ccccc2NC(=S)NC(=O)c2ccco2)CC1	-25	12	-48	35*
CCSc1nnc(NC(=O)[C@@H](NC(=O)c2cc(OC)cc(OC)c2)C(C)C)s1	-12	·	-13	2
O=c1c(Cc2ccc(Cl)cc2Cl)c(O)ccn1CCCN1CCOCC1	-2	·	-5	0
O=C(Nc1cc(Cl)cc(Cl)c1)c1ccc(Cn2c(=O)[nH]c3ccsc3c2=O)cc1	21	-14	46*	-7
Cn1c(N)c(C(=O)Nc2c(Cl)cccc2Cl)sc1=S	-10	·	18	·
Cc1ccc(NC(=O)C2CCN(S(=O)(=O)c3ccc(F)cc3)CC2)cc1	105*	2	113*	-2
COc1ccc(-c2nnc(SCc3ncc(-c4ccccc4)o3)o2)cc1	-25	21*	-24	21*
Clc1ccc(CN2C3=NCCN3c3ccccc32)cc1Cl	-3	18*	-11	39*
Cc1ccc(NC(=O)CSc2nc3ccccc3c(=O)n2CCCN2CCCCC2)cc1C	-54	34*	-97	38*
SMILES	NPY-Y2 PAM-ag	NPY-Y2 antag	NPY-Y1 PAM-ag	NPY Y1 blocker
CC1CCC(C(C)C)C(OC(=O)Cn2c(-c3ccccc3)[n+](C)c3ccccc32)C1 (stereo not given)	-37	80*	-129	112*
Cc1cc2c(OCC(O)CNC(C)(C)C)cccc2[nH]1 (stereo not given)	105*	3	111*	-19
COc1ccc(CN(C(=O)c2nsc(Cl)c2Cl)C(C(=O)NC2CCCC2)c2ccc(C)cc2)cc1 (stereo not given)	-17	23*	-51	44*
CN(Cc1nccn1C)C(=O)c1cc(COc2ccc3ncccc3c2)on1	6	·	20	-1
Clc1ccc(-n2c(SC/C=C/c3ccccc3)nnc2-c2cccnc2)cc1	-17	30*	-43	23*
O=C(CCCOc1ccccc1)Nc1ccncc1	-8	2	0	-3
O=C(NC1CCCC1)C(c1ccccc1)N(Cc1ccc2c(c1)OCO2)C(=O)Cc1cccs1 (stereo not given)	-8	21*	-34	23*
